Measured values as given in ChEMBL document CHEMBL1122366, “Potential antiatherosclerotic agents. 3. Substituted benzoic and non benzoic acid analogues of cetaben” (1983).
Values joined by “and” are separate entries in the source; they are usually repeats but may differ in a detail not shown here. Identical values can stand only once.

Key:
Assay type in all cases: functional
[1] = tested on: Rattus norvegicus; experiment: In vivo triglyceride lowering activity when dosed at 0.03 % of the diet
Method in brief: (§1)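 Normal rats were dosed in the diet. Serum sterol and triglyceride levels were measured and expressed as the mean percent of control values. Significance versus control was reported at p < 0.05, 0.01 and 0.001.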

[2] = tested on: Rattus norvegicus; experiment: In vivo sterol lowering activity at dose of 0.10 % of the diet; method in brief: as §1
[3] = tested on: Rattus norvegicus; experiment: In vivo triglyceride lowering activity dosed at 0.10 % of the diet.; method in brief: as §1
[4] = tested on: Rattus norvegicus; experiment: In vivo triglyceride lowering activity when dosed as 0.01 % of the diet; method in brief: as §1
[5] = tested on: Rattus norvegicus; experiment: In vivo sterol lowering activity when dosed as 0.01 % of the diet; method in brief: as §1
[6] = tested on: Rattus norvegicus; experiment: In vivo sterol lowering activity when dosed as 0.03 % of the diet; method in brief: as §1

Row | Structure (SMILES) | serum triglyceride level, percent of control [1] | serum sterol level, percent of control [2] | serum triglyceride, percent of control [3] | serum triglyceride level, percent of control [4] | serum sterol level, % of control [5] | serum sterol level, percent of control [6]
1 | CCCCCCCCCCCCCCCCN(C)c1ccc(C(=O)OCC)cc1 | <73% | <74% | 78% | <64% | <70% | 84%
2 | CCCCCCCCCCCCCCCCNc1ccc(CO)cc1 | 117% | 95% | 91% | 110% | 98% | 95%
3 | CCCCCCCCCCCCCCCCNc1ccc(C(=O)OCC)cc1C | 94% | 103% | 95% | 81% | 92% | <87%
4 | CCCCCCCCCCCCCCCCNc1ccc(C(=O)O)c(Cl)c1 | 109% | 95% | 101% | 113% | 100% | 95%
5 | CCCCCCCCCCCCCCCCN(CC(=O)O)c1ccc(C(=O)O)cc1 | 100% | 93% | 99% | 105% | 105% | 109%
6 | CCCCCCCCCCCCCCCCCN(CC)c1ccc(C(=O)O)cc1 | 108% | 95% | 106% | 126% | 98% | 98%
7 | CCCCCCCCCCCCCCCCNc1ccc(C(=O)OCC(O)CO)cc1 (stereo not given) | <67% | <71% | <45% | <73% | <85% | <82%
8 | CCCCCCCCCCCCCCCCCCN(C)c1ccc(C(=O)O)cc1 | <61% | 91% | <75% | 86% | 101% | 92%
9 | CCCCCCCCCCCCCCCCNc1ccc(C(=O)O)cc1Br | 96% and 99% | 93% and 97% | 91% and 100% | 95% and 104% | 92% and 101% | 100% and 99%
10 | Br.CCCCCCCCCCCCCCCCNc1ccc(COC(C)=O)cc1 | 135% | <85% | 114% | 79% | 93% | 92%
11 | CCCCCCCCCCCCCCCCN(CCCCCCCCCCCCCCCC)c1ccc(C(=O)O)c2ccccc12 | 99% | 101% | 112% | 100% | 111% | 109%
12 | CCCCCCCCCCCCCCCCNCc1ccc(C(=O)O)cc1 | 91% | <88% | 96% | 86% | 97% | <89%
13 | CCCCCCCCCCCCCCCCNc1ccc(CC(=O)O)cc1 | 81% | 87% | <63% | 76% | 93% | 87%
14 | CCCCCCCCCCCCCCN(C(C)=O)c1ccc(C(=O)O)cc1 | 80% | 91% | 96% | 98% | 95% | <80%
15 | CCCCCCCCCCCCCCCCN(CC)c1ccc(C(=O)O)cc1 | <63% | <86% | 98% | <78% | <74% | <60%
16 | CCCCCCCCCCCCCCCCNc1ccc(C(=O)OCC(O)CO)cc1.Cl (stereo not given) | <49% | <69% | <30% | 98% | <88% | 92%
17 | CCCCCCCCCCCCCCCCCCN(CC)c1ccc(C(=O)O)cc1 | 102% | 108% | 103% | 85% | 102% | 102%
18 | CCCCCCCCCCCCCCCCNc1ccc(C(=O)OCCN(C)C)cc1.Cl | 73% | 92% | <59% | 77% | 99% | <92%
19 | CCCCCCCCCCCCCCCCN(C)c1ccc(C(=O)O)cc1 | <66% | 85% | 56% | <81% | 85% | 92%
20 | CCCCCCCCCCCCCCN(C)c1ccc(C(=O)O)cc1 | 92% | 97% | 103% | 82% | 97% | 94%
